Reference: ChEMBL document CHEMBL1806473, “Structure-based optimization of click-based histone deacetylase inhibitors” (Eur J Med Chem, 2011)

Tests used:
SK-OV-3 = assay: Antiproliferative activity against human SKOV3 cells by SRB assay; assay type: functional
Summary of the method: (§1)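 Tested in the NCI in vitro human tumor cell line screen, run by the National Cancer Institute. Each compound was given at five concentrations (100, 10, 1.0, 0.1 and 0.01 μM). GI50 is the drug concentration that reduces growth of treated cells to half that of control cells during drug incubation, judged from the SRB signal.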

A498 [1] = assay: Antiproliferative activity against human A498 cells by SRB assay; assay type: functional; summary of the method: as §1
K562 [2] = assay: Cytotoxicity against human K562 cells; assay type: cell-based
Malme-3M [3] = assay: Cytotoxicity against human MALME-3M cells; assay type: cell-based
Summary of the method: (§2)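 Tested in the NCI in vitro disease-oriented human tumour cell line screen, with screening performed by NCI. Growth was read by SRB signal over the drug incubation period at five concentrations: 100, 10, 1.0, 0.1 and 0.01 μM. GI50 is the concentration that reduces growth of treated cells to half that of control cells.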

PC-3 = assay: Antiproliferative activity against human PC3 cells by SRB assay; assay type: functional; summary of the method: as §1
HL-60(TB) = assay: Antiproliferative activity against human HL-60(TB) cells by SRB assay; assay type: functional; summary of the method: as §2
UACC-257 [4] = assay: Cytotoxicity against human UACC257 cells; assay type: cell-based
Summary of the method: (§3)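 Screened by NCI in its in vitro disease-oriented human tumour cell line panel. Compounds tested at five concentrations (100, 10, 1.0, 0.1 and 0.01 μM). Growth read by sulforhodamine B (SRB) signal. GI50 is the concentration reducing growth of treated cells to half that of control cells during the drug incubation.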

CCRF-CEM [5] = assay: Antiproliferative activity against human CCRF-CEM cells by SRB assay; assay type: functional; summary of the method: as §1
A498 [6] = assay: Cytotoxicity against human A498 cells; assay type: cell-based
ACHN = assay: Antiproliferative activity against human ACHN cells by SRB assay; assay type: functional; summary of the method: as §1
NCI-H522 = assay: Cytotoxicity against human NCI-H522 cells; assay type: cell-based; summary of the method: as §2
KM12 = assay: Antiproliferative activity against human KM12 cells by SRB assay; assay type: functional; summary of the method: as §1
HOP-92 [7] = assay: Antiproliferative activity against human HOP92 cells by SRB assay; assay type: functional; summary of the method: as §1
BT-549 = assay: Cytotoxicity against human BT549 cells; assay type: cell-based
OVCAR-5 [8] = assay: Antiproliferative activity against human OVCAR5 cells by SRB assay; assay type: functional; summary of the method: as §1
OVCAR-4 [9] = assay: Cytotoxicity against human OVCAR4 cells; assay type: cell-based
COLO 205 [10] = assay: Cytotoxicity against human COLO205 cells; assay type: cell-based; summary of the method: as §2
U-251 = assay: Antiproliferative activity against human U251 cells by SRB assay; assay type: functional
Summary of the method: (§4)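 Cell growth was tested in the NIH in vitro disease-oriented human tumor cell line screen, which NCI ran for these compounds. Compounds were tested at five concentrations (100, 10, 1.0, 0.1 and 0.01 μM), and growth was read by SRB signal. GI50 is the drug concentration that reduces growth of treated cells to half that of control cells during drug incubation.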

NCI-H226 = assay: Antiproliferative activity against human NCI-H226 cells by SRB assay; assay type: functional; summary of the method: as §1
MDA-MB-231 = assay: Antiproliferative activity against human MDA-MB-231 cells by SRB assay; assay type: functional; summary of the method: as §1
IGROV-1 [11] = assay: Antiproliferative activity against human IGROV1 cells by SRB assay; assay type: functional; summary of the method: as §1
MDA-MB-435 [12] = assay: Antiproliferative activity against human MDA-MB-435 cells by SRB assay; assay type: functional; summary of the method: as §1
NCI-H460 = assay: Antiproliferative activity against human NCI-H460 cells by SRB assay; assay type: functional; summary of the method: as §1
K562 [13] = assay: Antiproliferative activity against human K562 cells by SRB assay; assay type: functional; summary of the method: as §1
MDA-MB-435 [14] = assay: Cytotoxicity against human MDA-MB-435 cells; assay type: cell-based
DU-145 [15] = assay: Cytotoxicity against human DU145 cells; assay type: cell-based; summary of the method: as §2
A549 = assay: Antiproliferative activity against human A549 cells by SRB assay; assay type: functional; summary of the method: as §1
786-0 = assay: Antiproliferative activity against human 786-0 cells by SRB assay; assay type: functional; summary of the method: as §1
SW-620 = assay: Antiproliferative activity against human SW620 cells by SRB assay; assay type: functional; summary of the method: as §4
HOP-62 = assay: Antiproliferative activity against human HOP62 cells by SRB assay; assay type: functional; summary of the method: as §1
T47D = assay: Cytotoxicity against human T47D cells; assay type: cell-based; summary of the method: as §3
SF-268 = assay: Cytotoxicity against human SF268 cells; assay type: cell-based; summary of the method: as §2
SR = assay: Antiproliferative activity against human SR cells by SRB assay; assay type: functional; summary of the method: as §4
NCI-H23 [16] = assay: Cytotoxicity against human NCI-H23 cells; assay type: cell-based
MOLT-4 = assay: Antiproliferative activity against human MOLT4 cells by SRB assay; assay type: functional; summary of the method: as §1
RPMI-8226 = assay: Cytotoxicity against human RPMI8226 cells; assay type: cell-based; summary of the method: as §2
HCT-116 = assay: Cytotoxicity against human HCT116 cells; assay type: cell-based; summary of the method: as §2
RXF 393 [17] = assay: Cytotoxicity against human RXF393 cells; assay type: cell-based; summary of the method: as §2
OVCAR-4 [18] = assay: Antiproliferative activity against human OVCAR4 cells by SRB assay; assay type: functional; summary of the method: as §1
NCI-H23 [19] = assay: Antiproliferative activity against human NCI-H23 cells by SRB assay; assay type: functional; summary of the method: as §1
HCT-15 [20] = assay: Antiproliferative activity against human HCT15 cells by SRB assay; assay type: functional; summary of the method: as §1
DU-145 [21] = assay: Antiproliferative activity against human DU145 cells by SRB assay; assay type: functional; summary of the method: as §1
CAKI-1 = assay: Antiproliferative activity against human Caki1 cells by SRB assay; assay type: functional; summary of the method: as §1
CCRF-CEM [22] = assay: Cytotoxicity against human CCRF-CEM cells; assay type: cell-based
RXF 393 [23] = assay: Antiproliferative activity against human RXF393 cells by SRB assay; assay type: functional; summary of the method: as §1
TK-10 [24] = assay: Antiproliferative activity against human TK10 cells by SRB assay; assay type: functional; summary of the method: as §4
UO-31 = assay: Cytotoxicity against human UO31 cells; assay type: cell-based; summary of the method: as §3
OVCAR-5 [25] = assay: Cytotoxicity against human OVCAR5 cells; assay type: cell-based; summary of the method: as §2
LOX IMVI = assay: Cytotoxicity against human LOXIMVI cells; assay type: cell-based
Malme-3M [26] = assay: Antiproliferative activity against human MALME-3M cells by SRB assay; assay type: functional; summary of the method: as §1
M14 [27] = assay: Antiproliferative activity against human M14 cells by SRB assay; assay type: functional; summary of the method: as §1
SK-MEL-5 = assay: Cytotoxicity against human SK-MEL-5 cells; assay type: cell-based
HOP-92 [28] = assay: Cytotoxicity against human HOP92 cells; assay type: cell-based
Histone deacetylase = assay: Inhibition of HDAC in human HeLa cells using Ac-Arg-Gly-Lys(Ac)-AMC as fluorescent substrate after 20 mins by fluorescence assay; assay type: cell-based
M14 [29] = assay: Cytotoxicity against human M14 cells; assay type: cell-based
NCI-H322M = assay: Cytotoxicity against human NCI-H322M cells; assay type: cell-based
COLO 205 [30] = assay: Antiproliferative activity against human COLO205 cells by SRB assay; assay type: functional; summary of the method: as §1
IGROV-1 [31] = assay: Cytotoxicity against human IGROV1 cells; assay type: cell-based
TK-10 [32] = assay: Cytotoxicity against human TK10 cells; assay type: cell-based; summary of the method: as §3
UACC-257 [33] = assay: Antiproliferative activity against human UACC257 cells by SRB assay; assay type: functional; summary of the method: as §4
SNB-19 = assay: Antiproliferative activity against human SNB19 cells by SRB assay; assay type: functional; summary of the method: as §1
EKVX = assay: Antiproliferative activity against human EKVX cells by SRB assay; assay type: functional; summary of the method: as §1
HCT-15 [34] = assay: Cytotoxicity against human HCT15 cells; assay type: cell-based; summary of the method: as §2

What does the source list for O=C(/C=C/c1cn(C(/C=C/c2ccccc2)Cc2ccccc2)nn1)NO (stereo not drawn)?
GI50 (SK-OV-3): 1980 nM; GI50 (A498 [1]): 1160 nM; LC50 (K562 [2]): > 100000 nM; LC50 (Malme-3M [3]): 28600 nM; GI50 (PC-3): 1520 nM; GI50 (HL-60(TB)): 670 nM; LC50 (UACC-257 [4]): 93700 nM; GI50 (CCRF-CEM [5]): 320 nM; LC50 (A498 [6]): 5460 nM; GI50 (ACHN): 1230 nM; LC50 (NCI-H522): 6360 nM; GI50 (KM12): 1930 nM; GI50 (HOP-92 [7]): 1080 nM; LC50 (BT-549): > 100000 nM; GI50 (OVCAR-5 [8]): 426 nM; LC50 (OVCAR-4 [9]): 61600 nM; LC50 (COLO 205 [10]): 8000 nM; GI50 (U-251): 948 nM; GI50 (NCI-H226): 2440 nM; GI50 (MDA-MB-231): 2210 nM; GI50 (IGROV-1 [11]): 836 nM; GI50 (MDA-MB-435 [12]): 866 nM; GI50 (NCI-H460): 1040 nM; GI50 (K562 [13]): 1050 nM; LC50 (MDA-MB-435 [14]): 15700 nM; LC50 (DU-145 [15]): 46300 nM; GI50 (A549): 1410 nM; GI50 (786-0): 1380 nM; GI50 (SW-620): 892 nM; GI50 (HOP-62): 1440 nM; LC50 (T47D): 61700 nM; LC50 (SF-268): 9170 nM; GI50 (SR): 624 nM; LC50 (NCI-H23 [16]): 8680 nM; GI50 (MOLT-4): 493 nM; LC50 (RPMI-8226): > 100000 nM; LC50 (HCT-116): 5970 nM; LC50 (RXF 393 [17]): 7610 nM; GI50 (OVCAR-4 [18]): 1750 nM; GI50 (NCI-H23 [19]): 1510 nM; GI50 (HCT-15 [20]): 1590 nM; GI50 (DU-145 [21]): 1080 nM; GI50 (CAKI-1): 440 nM; LC50 (CCRF-CEM [22]): > 100000 nM; GI50 (RXF 393 [23]): 1210 nM; GI50 (TK-10 [24]): 827 nM; LC50 (UO-31): 6570 nM; LC50 (OVCAR-5 [25]): 22300 nM; LC50 (LOX IMVI): 4620 nM; GI50 (Malme-3M [26]): 305 nM; GI50 (M14 [27]): 1180 nM; LC50 (SK-MEL-5): 5300 nM; LC50 (HOP-92 [28]): 11600 nM; IC50 (Histone deacetylase): 77 nM; LC50 (M14 [29]): 16500 nM; LC50 (NCI-H322M): 46700 nM; GI50 (COLO 205 [30]): 1100 nM; LC50 (IGROV-1 [31]): 8180 nM; LC50 (TK-10 [32]): 12900 nM; GI50 (UACC-257 [33]): 1680 nM; GI50 (SNB-19): 2000 nM; GI50 (EKVX): 1460 nM; LC50 (HCT-15 [34]): 74500 nM
